pIC50: −log10 of the molar value.
System: L1210
Experiment: Cytotoxicity was determined in vitro in murine leukemia L1210 Cells
Assay type: functional
Settings: Mus musculus, read-out: ID50 (the source's name)
In short: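 Growth inhibition of murine leukemia L1210 cells cultured in vitro. Cells were exposed to the adducts for 48 h and then counted. ID50 is the drug concentration that cuts cell number by 50% relative to untreated control.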

| SMILES | pIC50 |
| --- | --- |
| Cc1c2cc[n+](C)cc2c(C)c2c3c([nH]c12)C=CC(=O)[C@@]31O[C@@H]2[C@H](O1)[C@@H](COP(=O)(O)O)O[C@H]2n1ccc(=O)[nH]c1=O | 5.96 |
| Nc1nc2[nH]cnc2c(=S)[nH]1 [THIOGUANINE] | 7.15 |
| Cc1c2cc[n+](C)cc2c(C)c2c1[nH]c1ccc(O)cc12 [ELLIPTINIUM ACETATE] | 6.92 |
| Cc1c2cc[n+](C)cc2c(C)c2c3c([nH]c12)C=CC(=O)[C@@]31O[C@@H]2[C@H](O1)[C@@H](CO)O[C@H]2n1ccc(N)nc1=O | 5.52 |
| Cc1c2cc[n+](C)cc2c(C)c2c3c([nH]c12)C=CC(=O)[C@@]31O[C@@H]2[C@H](O1)[C@@H](COP(=O)(O)O)O[C@H]2n1ccc(N)nc1=O | 4.89 |
| Cc1c2cc[n+](C)cc2c(C)c2c3c([nH]c12)C=CC(=O)[C@@]31O[C@@H]2[C@H](O1)[C@@H](CO)O[C@H]2n1cnc2c(O)nc(N)nc21 | 6.10 |
| Cc1c2cc[n+](C)cc2c(C)c2c3c([nH]c12)C=CC(=O)[C@@]31O[C@@H]2[C@H](O1)[C@@H](CO)O[C@H]2n1ccc(=O)[nH]c1=O | < 5.52 |
| Cc1c2cc[n+](C)cc2c(C)c2c3c([nH]c12)C=CC(=O)[C@@]31O[C@@H]2[C@H](O1)[C@@H](CO)O[C@H]2n1ncc(=O)[nH]c1=O | < 5.52 |
| Cc1c2cc[n+](C)cc2c(C)c2c3c([nH]c12)C=CC(=O)[C@@]31O[C@@H]2[C@H](O1)[C@@H](COP(=O)(O)O)O[C@H]2n1cnc2c(O)nc(N)nc21 | < 6.00 |
| Nc1nc(=S)c2ncn([C@@H]3O[C@H](CO)[C@@H](O)[C@H]3O)c2[nH]1 [THIOGUANOSINE] | 7.00 |
| Cc1c2cc[n+](C)cc2c(C)c2c3c([nH]c12)C=CC(=O)[C@@]31O[C@@H]2[C@H](O1)[C@@H](COP(=O)(O)O)O[C@H]2n1cnc2c(N)ncnc21 | < 6.10 |
| O=c1cnn([C@@H]2O[C@H](CO)[C@@H](O)[C@H]2O)c(=O)[nH]1 [6-AZAURIDINE] | 6.24 |
| Cc1c2cc[n+](C)cc2c(C)c2c3c([nH]c12)C=CC(=O)[C@@]31O[C@@H]2[C@H](O1)[C@@H](CO)O[C@H]2n1cnc2c(N)ncnc21 | 6.10 |

From ChEMBL document CHEMBL1123327, “Ribose as the preferential target for the oxidized form of elliptinium acetate in ribonucleos(t)ides. Biological activities of the resulting adducts” (1986)
